# Activity calls are given as the source filed them. The calls are words filed in the database; no cut-off is given here.
# Legend:
# MCF7 [1] = experiment: Anticancer activity against human MCF7 cells assessed as inhibition of cell growth measured after 72 hrs by MTT assay; type: functional, cell-based; settings: MCF7, 72 h
# How it was run: (§1)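 Cells seeded at 3000 exponentially growing cells/well and incubated 12 h at 37 °C. Medium then replaced with fresh medium containing graded compound concentrations for 72 h; 5-FU positive control. MTT (5 mg/mL solution) added for 4 h, formazan dissolved in DMSO, absorbance read at 570 nm (reference 630 nm). Relative percentage inhibition of viable cells calculated; IC50 reported as mean ± standard deviation.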
# ECa-109 cell line = experiment: Antiproliferative activity against human ECa-109 cells assessed as cell growth inhibition measured after 72 hrs by MTT assay; type: functional, cell-based; settings: ECa-109, 72 h; how it was run: as §1
# PC-3 = experiment: Antiproliferative activity against human PC-3 cells assessed as cell growth inhibition measured after 72 hrs by MTT assay; type: functional, cell-based; settings: PC-3, 72 h; how it was run: as §1
# MDA-MB-231 [2] = experiment: Antiproliferative activity against human MDA-MB-231 cells assessed as growth inhibition measured after 72 hrs by MTT assay; type: functional, cell-based; settings: MDA-MB-231, 72 h; how it was run: as §1
# MDA-MB-231 [3] = experiment: Inhibition of colony formation in human MDA-MB-231 cells incubated for 24 hrs followed by medium removal and measured after 7 days by crystal violet staining based assay; type: functional, cell-based; settings: dose 3-9 µM
# How it was run: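 Cells seeded at 1 × 10³ per well in six-well plates and left overnight. Compound (DMSO solution) given in fresh medium for 24 h, then medium removed and plates grown another 7 days. Colonies washed with PBS, fixed in 4% paraformaldehyde 30 min, stained with 0.1% crystal violet 30 min, photographed and counted.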
# MCF7 [4] = experiment: Cell cycle arrest in human MCF7 cells assessed as accumulation at G2/M phase at 2 uM measured after 48 hrs by propidium iodide staining based flow cytometry (reference value: 0.01 %); type: functional
# MCF7 [5] = experiment: Cell cycle arrest in human MCF7 cells assessed as accumulation at S phase at 4 uM measured after 48 hrs by propidium iodide staining based flow cytometry (reference value: 25.34 %); type: functional
# MCF7 [6] = experiment: Induction of apoptosis in human MCF7 cells assessed as early apoptotic cells at 2 uM measured after 48 hrs by Annexin V-FITC/propidium iodide staining based flow cytometric analysis (reference value: 3 %); type: functional
# MCF7 [7] = experiment: Induction of mitochondrial membrane potential loss in human MCF7 cells assessed as green fluorescence intensity at 1 uM measured after 48 hrs by JC1 staining-based flow cytometry analysis (reference value: 8.1 %); type: functional
# MCF7 [8] = experiment: Induction of mitochondrial membrane potential loss in human MCF7 cells assessed as red fluorescence intensity at 2 uM measured after 48 hrs by JC1 staining-based flow cytometry analysis (reference value: 91.9%); type: functional
# MCF7 [9] = experiment: Induction of mitochondrial membrane potential loss in human MCF7 cells assessed as green fluorescence intensity at 2 uM measured after 48 hrs by JC1 staining-based flow cytometry analysis (reference value: 8.1 %); type: functional
# MCF7 [10] = experiment: Induction of mitochondrial membrane potential loss in human MCF7 cells assessed as red fluorescence intensity at 4 uM measured after 48 hrs by JC1 staining-based flow cytometry analysis (reference value: 91.9%); type: functional
# MDA-MB-231 [11] = experiment: Induction of mitochondrial membrane potential loss in human MDA-MB-231 cells assessed as red fluorescence intensity at 6 uM measured after 48 hrs by JC1 staining-based flow cytometry analysis (reference value: 99.2 %); type: functional
# MDA-MB-231 [12] = experiment: Induction of mitochondrial membrane potential loss in human MDA-MB-231 cells assessed as green fluorescence intensity at 9 uM measured after 48 hrs by JC1 staining-based flow cytometry analysis (reference value: 0.8%); type: functional
# MDA-MB-231 [13] = experiment: Induction of DNA damage in human MDA-MB-231 cells assessed as increase in ATM protein expression at 3 to 9 uM measured after 48 hrs by western blot analysis; type: functional, cell-based; settings: dose 3-9 µM
# How it was run: (§2)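 Cells exposed to graded concentrations for 48 h, then proteins extracted. Run on SDS-PAGE (5–15% gels) and transferred to nitrocellulose. Blocked 2 h in 5% nonfat milk in PBS/0.1% Tween 20, primary antibody overnight at 4 °C, biotin-conjugated secondary 1 h. Visualized on X-ray film with densitometric quantitation; three independent experiments.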
# MDA-MB-231 [14] = experiment: Induction of DNA damage in human MDA-MB-231 cells assessed as increase in Chk1 protein expression at 3 to 9 uM measured after 48 hrs by western blot analysis; type: functional, cell-based; settings: dose 3-9 µM; how it was run: as §2
# MDA-MB-231 [15] = experiment: Induction of G2/M phase cell cycle arrest in human MDA-MB-231 cells assessed as increase in Cdc25c protein expression at 3 to 9 uM measured after 48 hrs by western blot analysis; type: functional, cell-based; settings: dose 3-9 µM
# MDA-MB-231 [16] = experiment: Induction of G2/M phase cell cycle arrest in human MDA-MB-231 cells assessed as decrease in cyclinB1 protein expression at 3 to 9 uM measured after 48 hrs by western blot analysis; type: functional, cell-based; settings: dose 3-9 µM; how it was run: as §2
# MCF7 [17] = experiment: Induction of apoptosis in human MCF7 cells assessed as increase in cleaved caspase 3 protein expression at 1 to 4 uM measured after 48 hrs by western blot analysis; type: functional, cell-based; settings: dose 1-4 µM
# How it was run: (§3)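 MCF-7 and MDA-MB-231 breast cancer cells treated 48 h with a concentration series, then lysed for protein. SDS-PAGE on 5–15% gels, transfer to nitrocellulose. Blocked 2 h in 5% nonfat milk/PBS-0.1% Tween 20, primary antibodies overnight at 4 °C, biotin-conjugated secondary 1 h. X-ray film detection with densitometric quantification.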
# MCF7 [18] = experiment: Induction of apoptosis in human MCF7 cells assessed as reduction in Mcl-1 protein expression at 1 to 4 uM measured after 48 hrs by western blot analysis; type: functional, cell-based; settings: dose 1-4 µM; how it was run: as §3
# MCF7 [19] = experiment: Inhibition of PI3K/AKT signalling pathway in human MCF7 cells assessed as downregulation of AKT phosphorylation at Ser473 residue at 1 to 4 uM measured after 48 hrs by Western blot analysis; type: cell-based; settings: dose 1-4 µM
# How it was run: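 After 48 h exposure to compound at several concentrations, cells collected and proteins extracted. SDS-PAGE on 5–15% gels, transfer to nitrocellulose, blocking 2 h in 5% nonfat milk in PBS/0.1% Tween 20, primary antibodies overnight at 4 °C, biotin-conjugated secondary 1 h. Detection on X-ray film; band densitometry.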
# MCF7 [20] = experiment: Induction of apoptosis in human MCF7 cells assessed as late apoptotic cells at 4 uM measured after 48 hrs in presence of cdc25c inhibitor, NSC663284 by AnnexinV-FITC/PI staining based flow cytometry (reference value: 4.9%); type: functional
# MCF7 [21] = experiment: Induction of apoptosis in human MCF7 cells assessed as increase in cleaved PARP protein expression at 4 uM measured after 48 hrs in presence of cdc25c inhibitor, NSC663284 by western blot analysis; type: functional, cell-based
# How it was run: (§4)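 Four arms per cell line: untreated, test compound, 0.3 µM NSC663284 alone, and combination. Proteins harvested after 48 h and resolved by SDS-PAGE on 5–15% gels, transferred to nitrocellulose. Blocked 2 h in milk/PBS-Tween, primary antibodies overnight at 4 °C, biotin-conjugated secondary. Read on X-ray film with densitometry.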
# MCF7 [22] = experiment: Induction of apoptosis in human MCF7 cells assessed as increase in cleaved caspase 7 protein expression at 4 uM measured after 48 hrs in presence of cdc25c inhibitor, NSC663284 by western blot analysis; type: functional, cell-based; how it was run: as §4
# MDA-MB-231 [23] = experiment: Induction of G2/M phase cell cycle arrest in human MDA-MB-231 cells assessed as upregulation of p-cdc25c at ser216 residue protein expression at 9 uM measured after 48 hrs by western blot analysis; type: functional, cell-based
smiles,measurement,setting,value
C[C@H]1O[C@@H](n2cnc3c(N)nc(F)nc32)[C@H](O)[C@H]1OCP(=O)([O-])[O-].[Na+].[Na+],IC50,MCF7 [1],476 nM
same,IC50,ECa-109 cell line,2570 nM
same,IC50,PC-3,2210 nM
same,IC50,MDA-MB-231 [2],391 nM
same,inhibition,MDA-MB-231 [3],Dose-Dependent Effect
same,Activity,MCF7 [4],17.9%
same,Activity,MCF7 [5],31.16%
same,Activity,MCF7 [6],46.3%
same,Activity,MCF7 [7],9.1%
same,Activity,MCF7 [8],67.2%
same,Activity,MCF7 [9],32.8%
same,Activity,MCF7 [10],41.9%
same,Activity,MDA-MB-231 [11],63.8%
same,Activity,MDA-MB-231 [12],63%
same,Activity,MDA-MB-231 [13],Active
same,Activity,MDA-MB-231 [14],Active
same,Activity,MDA-MB-231 [15],Active
same,Activity,MDA-MB-231 [16],Active
same,Activity,MCF7 [17],Active
same,Activity,MCF7 [18],Active
same,inhibition,MCF7 [19],Active
same,Activity,MCF7 [20],5.2%
same,Activity,MCF7 [21],inactive
same,Activity,MCF7 [22],inactive
same,Activity,MDA-MB-231 [23],Active

# Source: ChEMBL document CHEMBL4837218, “Synthesis and in vitro antitumour activity of 4(R)-methyl-3-O-phosphonomethyl-α-l-threose nucleosides” (Eur J Med Chem, 2021)
